The text below walks through data of ChEMBL document CHEMBL1130414, “Muscarinic analgesics with potent and selective effects on the gastrointestinal tract: potential application for the treatment of irritable bowel syndrome” (J Med Chem, 1997).

For data set [1], the target named is Muscarinic acetylcholine receptor. Nature of the data set: Binding affinity against Muscarinic acetylcholine receptors using [3H]oxotremorine-M as radioligand in rat cortex. An outline of the steps: (§1)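 Rat cortex radioligand displacement with [³H]oxotremorine-M, which labels the agonist conformational state of muscarinic receptors without subtype selectivity. Affinity is reported as Ki (nM) ± SEM.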

Data set [2] has as its system Mustela putorius furo. Nature of the data set: Minimum intravenous effective dose required to inhibit jejunal motility in ferrets. The class given is functional. An outline of the steps: (§2)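 Anesthetized male ferrets (800–1200 g), fasted 24 h before surgery, dosed iv. Spontaneous jejunal motility recorded manometrically via catheters inserted into jejunum. Value is minimum effective (threshold) dose inhibiting motility; each animal its own control; number of determinations recorded, SEM given when replicates differed.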

The subject of data set [3] is Mus musculus. Nature of the data set: Analgesic activity measured using mouse writhing antinociceptive assay after subcutaneous administration. The class given is functional. The settings on record: sc. Summed up: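 Male Cr1:CF1 mice, groups of 5–10, given vehicle or compound sc; 25 min later 0.5% acetic acid ip. Writhes per mouse counted in individual chambers 5–10 min after acid (30–35 min post-dose), expressed as mean writhes over 5 min. ED50 from linear regression.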

The test system of data set [4] is Mustela putorius furo. Nature of the data set: Intravenous effective dose required to produce a 1 mV increase in transmural potential difference in ferrets (GI side effect). It is filed as functional. An outline of the steps:
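Anesthetized male ferrets (800–1200 g), fasted 24 h before surgery, dosed iv. Transmural potential difference across jejunal wall measured with calomel half-cells and salt bridges (one in luminal fluid, other via wick electrode in serosal fluid) to an electrometer. Value is dose giving >1 mV rise in potential difference; each animal its own control.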

For data set [5], the system named is Mustela putorius furo. Nature of the data set: Minimum intravenous effective dose required to inhibit spontaneous motility in ferrets. The class given is functional. Summed up: as §2
The target in data set [6] is Muscarinic acetylcholine receptor. Briefly: Binding affinity against Muscarinic acetylcholine receptor using [3H]oxotremorine-M as radioligand in rat cortex. Summed up:
as §1

A short description of data set [7]: Mean plasma concentration measured 1 h following an oral dose of 30 mg/kg. More on the design: dose 30 mg/kg, route oral. It is filed as ADME, organism-based. Summed up:
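Rats dosed orally at 30 mg/kg; parent compound plasma concentration measured 1 h after dosing, reported as mean.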

Take `CCCCSc1nsnc1C1CN2CCCC1C2` (racemic): the Ki – broadly, the dissociation constant of the complex between target and ligand, obtained from inhibition or displacement – in data set [1] is recorded as 0.36 nM. This compound came in with a Dose in data set [2] of 0.001 mg/kg. Also, in data set [3], the ED50 (usually the dose at which the effect has come halfway, by size or by number of responders) was 0.03 mg/kg. Also, the “ED (1mV)” value in data set [4] was found to be 0.001 mg/kg.

`FC(F)(F)CCSc1nsnc1[C@@H]1CN2CCC[C@@H]1C2` gave a Ki in data set [1] of 0.44 nM. Further, the Dose in data set [2] is 0.003 mg/kg. In data set [3], this compound had an ED50 of 0.1 mg/kg. Besides, the “ED (1mV)” value in data set [4] amounted to 0.01 mg/kg.

As for `FC(F)(F)CCCSc1nsnc1[C@@H]1CN2CCC[C@@H]1C2`, the Ki in data set [1] is on record as 0.33 nM. Further, the ED50 in data set [5] came out at 0.017 mg/kg; in data set [3], 0.35 mg/kg. The “ED (1mV)” value in data set [4] was found to be 0.002 mg/kg.

Compound `FC(F)(F)CCCSc1nsnc1C1CN2CCCC1C2` (racemic) had a Dose in data set [2] of 0.001 mg/kg. The compound further yielded an inhibitory constant (Ki) in data set [6] of 0.4 nM. The compound further gave an ED50 in data set [3] of 0.1 mg/kg. Besides, the “ED (1mV)” value in data set [4] was found to be 0.03 mg/kg.

Turning to `CCCCCCSc1nccnc1C1CN2CCC1CC2` (configuration not stated), the Ki in data set [1] came to 4 nM. This compound showed a Dose in data set [2] of over 0.03 mg/kg. This compound also came in with a median effective dose (ED50) in data set [3] of 2.3 mg/kg. Besides, the “ED (1mV)” value in data set [4] was over 0.03 mg/kg.

Take `CN1CC[C@]23c4c5ccc(O)c4O[C@H]2[C@@H](O)C=C[C@H]3[C@H]1C5` [MORPHINE]: in data set [3], the ED50 is 0.3 mg/kg.

With `FC(F)(F)CCCSc1nsnc1[C@H]1CN2CCC[C@H]1C2`, the inhibition constant (Ki) in data set [1] worked out at 0.42 nM. Moreover, the ED50 in data set [5] is 0.00017 mg/kg; in data set [3], 0.1 mg/kg. In data set [7], this compound came in with a concentration at 1 h of 805 ng/mL. For the same compound, the “ED (1mV)” value in data set [4] is 0.015 mg/kg.

In data set [1], `CC(C)CCCSc1nsnc1C1CN2CCCC1C2` (racemic) had an inhibition constant (Ki) of 0.91 nM. This compound displayed a Dose in data set [2] of 0.03 mg/kg. Further, the 50% effect level in data set [3] (ED50) was put at a dose of 0.95 mg/kg. For the same compound, the “ED (1mV)” value in data set [4] was 0.003 mg/kg.

`FC(F)(F)CCCCSc1nsnc1[C@@H]1CN2CCC[C@@H]1C2`: the inhibition constant (Ki) in data set [1] is given as 0.24 nM. In data set [2], the Dose worked out at 0.001 mg/kg. Besides, in data set [3], the ED50 came out at 0.07 mg/kg. Also, the “ED (1mV)” value in data set [4] is 0.01 mg/kg.

In data set [1], `CCCCOc1nsnc1C1=CCCN(C)C1` displayed an inhibition constant Ki of 1.4 nM. This compound registered a Dose in data set [2] of 0.003 mg/kg. For the same compound, the ED50 in data set [3] amounted to 0.41 mg/kg. The “ED (1mV)” value in data set [4] worked out at 0.007 mg/kg.

Take `CCCCSc1nsnc1[C@@H]1CN2CCC[C@@H]1C2`: the inhibitory constant (Ki) in data set [1] is recorded as 0.45 nM. In data set [2], this compound displayed a Dose of 0.001 mg/kg. The median effective dose (ED50) in data set [3] was 0.19 mg/kg. Further, in data set [7], the concentration at 1 h came to 21 ng/mL. In addition, the “ED (1mV)” value in data set [4] came to 0.001 mg/kg.

`CCCCCCSc1nsnc1C1=CCCN(CC)C1` displayed a Ki in data set [1] of 18 nM. This compound registered a Dose in data set [2] of over 0.03 mg/kg. Besides, the ED50 in data set [3] was over 10 mg/kg. The “ED (1mV)” value in data set [4] was over 0.03 mg/kg.

In the case of `CN1[C@@H]2CC[C@H]1C[C@@H](OC(=O)C(CO)c1ccccc1)C2` (some centres not stated) [ATROPINE], the median effective dose (ED50) in data set [5] was 0.00073 mg/kg; in data set [3], over 30 mg/kg. Moreover, the “ED (1mV)” value in data set [4] is over 0.03 mg/kg.

For the compound `CN1CCC=C(c2nsnc2SCCCc2ccccc2)C1`, in data set [1], the Ki turned out to be 1 nM. In data set [2], this compound yielded a Dose of 0.01 mg/kg. In data set [3], this compound gave an ED50 of over 10 mg/kg. Moreover, in data set [4], the “ED (1mV)” value was 0.03 mg/kg.

The compound `C=CCCCCOc1nsnc1C1=CCCN(C)C1` registered an inhibition constant Ki in data set [1] of 3 nM. The compound also yielded a Dose in data set [2] of 0.03 mg/kg. For the same compound, in data set [3], the ED50 was 0.9 mg/kg. Further, the “ED (1mV)” value in data set [4] is 0.003 mg/kg.

Compound `CCCCSc1nsnc1C1=CCCNC1` displayed a Ki in data set [1] of 3.5 nM. In addition, in data set [2], the Dose came to 0.03 mg/kg. For the same compound, the 50% effect level in data set [3] (ED50) was put at a dose of 0.14 mg/kg. Also, the “ED (1mV)” value in data set [4] stood at 0.03 mg/kg.

The compound `FC(F)(F)CCCSc1nsnc1[C@H]1CN2CCC[C@@H]1C2` yielded a Ki in data set [1] of 9.6 nM. Moreover, the 50% effective dose (ED50) is 0.0053 mg/kg in data set [5] and 1.8 mg/kg in data set [3]. In addition, the “ED (1mV)” value in data set [4] was over 0.03 mg/kg.

Compound `FC(F)(F)CCCSc1nsnc1[C@@H]1CN2CCC[C@H]1C2` registered a Ki in data set [1] of 25 nM. Further, the values for the ED50 in data set [5] and in data set [3] were 0.0047 mg/kg and over 10 mg/kg, respectively. The “ED (1mV)” value in data set [4] was over 0.03 mg/kg.

For the compound `CCCCSc1nccnc1C1CN2CCC1CC2` (configuration not stated), the inhibition constant Ki in data set [1] is 0.5 nM. The compound also registered a Dose in data set [2] of 0.003 mg/kg. The compound further registered a 50% effective dose (ED50) in data set [3] of 3.2 mg/kg. The “ED (1mV)” value in data set [4] is 0.03 mg/kg.

As for `CCCCSc1nsnc1C1CN2CCC1CC2` (configuration not stated) [VEDACLIDINE], in data set [1], the inhibition constant (Ki) came to 0.4 nM. Moreover, the Dose in data set [2] was found to be 0.003 mg/kg. In data set [3], this compound registered a 50% effective dose (ED50) of 0.19 mg/kg. For the same compound, the “ED (1mV)” value in data set [4] was found to be 0.01 mg/kg.

Turning to `CN1CCC=C(c2nsnc2SCCCc2cccs2)C1`, in data set [1], the inhibition constant Ki amounted to 10 nM. The same compound yielded a Dose in data set [2] of 0.03 mg/kg. The same compound showed a median effective dose (ED50) in data set [3] of over 10 mg/kg. The “ED (1mV)” value in data set [4] was 0.03 mg/kg.
